In general, IC50 refers to the concentration that gives 50% inhibition. Read a low IC50 as inhibition by little substance.

Data on 3 molecules can be found in ChEMBL document CHEMBL4229380, “Arylureas derived from colchicine: Enhancement of colchicine oncogene downregulation activity” (Eur J Med Chem, 2018).

Each structure is given as a SMILES string.

Test [1] has as its system MCF7. As to the kind of experiment: Antiproliferative activity against human MCF7 cells after 2 days by MTT assay. Type of test: functional, cell-based. The following applies: MCF7, 48 h. The method, boiled down:
(§1)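 Cells (5×10^3 per well) in DMEM with 10% FBS, glucose, glutamine and antibiotics were exposed to serial dilutions (stocks in DMSO) for 2 days at 37 °C, 5% CO2. MTT was added for 3 h, formazan was dissolved in DMSO and absorbance read at 490 nm. Viability was taken as % of untreated cells. IC50 was read graphically from three independent experiments.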

Test [2] deals with HT-29. The test can be described thus: Induction of apoptosis in human HT-29 cells assessed as viable cells at 0.5 nM after 48 hrs by Annexin V-FITC staining-based flow cytometric analysis (reference value: 82 +/- 1%). Type of test: functional. The conditions noted are these: HT-29, 48 h, read-out: Activity.
Test [3] concerns HT-29. As to the kind of experiment: Induction of apoptosis in human HT-29 cells assessed as necrotic cells at 0.5 nM after 48 hrs by Annexin V-FITC staining-based flow cytometric analysis (reference value: 2 +/- 6%). Type of test: functional. For orientation: A flow cytometer gives signals particle by particle.
Test [4] has as its system HT-29. As to the kind of experiment: Effect on VEGF protein expression in human HT-29 cells assessed as secreted VEGF level in culture media at 0.5 nM after 48 hrs by ELISA. On the technique in general: In an ELISA, binding on a coated surface is turned into a signal by an enzyme label.
In test [5] the test system is HEK293. As to the kind of experiment: Antiproliferative activity against human HEK293 cells after 2 days by MTT assay. Type of test: cell-based. The following applies: HEK293, 48 h. A digest of the protocol:
as §1
A general note: Formazan colour is commonly taken as a measure of viable cells.

The subject of test [6] is HT-29. As to the kind of experiment: Antiproliferative activity against human HT-29 cells after 2 days by MTT assay. It is filed as functional, cell-based. The conditions noted are these: HT-29, 48 h. A digest of the protocol: as §1
Test [7] has as its system HT-29. As to the kind of experiment: Effect on hTERT gene expression in human HT-29 cells assessed as hTERT level at 0.5 nM after 48 hrs by RT-qPCR analysis. Type of test: functional. A digest of the protocol:
(§2)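 HT-29 cells at 70–80% confluence were seeded at 1.5×10^5 per well and left 24 h, then treated 48 h, with DMSO as control. Total RNA was extracted and VEGF-A, c-Myc and hTERT were quantified by TaqMan qPCR, normalized to β-actin and to living cell number. Results are % expression versus control, at least three measurements.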

Test [8] deals with HT-29. As to the kind of experiment: Induction of apoptosis in human HT-29 cells assessed as apoptotic cells at 0.5 nM after 48 hrs by Annexin V-FITC staining-based flow cytometric analysis (reference value: 13 +/- 3%). It is filed as functional.
In test [9] the test system is HT-29. The test can be described thus: Effect on VEGFR2 protein expression in human HT-29 cells assessed as VEGFR2 level at 0.5 nM after 48 hrs by ELISA. Type of test: functional. The method, boiled down: (§3)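 HT-29 cells (1.5×10^5 per well, 24 h pre-culture) were treated 48 h and washed in PBS. They were lysed in Tris pH 7.4 buffer with detergents, phosphatase inhibitors, PMSF and protease inhibitors. Lysates were adjusted to 200 µg/mL protein (Bradford) and total c-Myc or VEGFR-2 was measured by sandwich ELISA kit. Values are % of DMSO control, ≥3 measurements.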

Test [10] concerns HT-29. As to the kind of experiment: Effect on VEGF gene expression in human HT-29 cells assessed as VEGF level at 0.5 nM after 48 hrs by RT-qPCR analysis. Type of test: functional. The method, boiled down:
as §2

Test [11] has as its system HeLa. The test can be described thus: Antiproliferative activity against human HeLa cells after 2 days by MTT assay. The conditions noted are these: 48 h. Type of test: functional, cell-based. The method, boiled down: as §1
In test [12] the test system is HT-29. The test can be described thus: Effect on c-MYC gene expression in human HT-29 cells assessed as c-MYC level at 0.5 nM after 48 hrs by RT-qPCR analysis. Type of test: functional. A digest of the protocol: as §2
Test [13] concerns HT-29. As to the kind of experiment: Effect on c-MYC protein expression in human HT-29 cells assessed as c-MYC level at 0.5 nM after 48 hrs by ELISA. It is filed as functional. The method, boiled down:
as §3

For test [14], the system named is HT-29. The test can be described thus: Induction of apoptosis in human HT-29 cells assessed as viable cells at 500 nM after 48 hrs by Annexin V-FITC staining-based flow cytometric analysis (reference value: 82 +/- 1%). It is filed as functional. The following applies: HT-29, 48 h, read-out: Activity.
Test [15] has as its system HT-29. The test can be described thus: Induction of apoptosis in human HT-29 cells assessed as apoptotic cells at 500 nM after 48 hrs by Annexin V-FITC staining-based flow cytometric analysis (reference value: 13 +/- 3%). Type of test: functional.
The test system of test [16] is HT-29. The test can be described thus: Induction of apoptosis in human HT-29 cells assessed as necrotic cells at 500 nM after 48 hrs by Annexin V-FITC staining-based flow cytometric analysis (reference value: 2 +/- 6%). Type of test: functional.
Test [17] relates to HT-29. The test can be described thus: Induction of apoptosis in human HT-29 cells assessed as viable cells at 1000 nM after 48 hrs by Annexin V-FITC staining-based flow cytometric analysis (reference value: 82 +/- 1%). Type of test: functional. The following applies: HT-29, 48 h, read-out: Activity.
The subject of test [18] is HT-29. The test can be described thus: Induction of apoptosis in human HT-29 cells assessed as necrotic cells at 1000 nM after 48 hrs by Annexin V-FITC staining-based flow cytometric analysis (reference value: 2 +/- 6%). It is filed as functional.
The subject of test [19] is HT-29. As to the kind of experiment: Induction of apoptosis in human HT-29 cells assessed as apoptotic cells at 1000 nM after 48 hrs by Annexin V-FITC staining-based flow cytometric analysis (reference value: 13 +/- 3%). Type of test: functional.

On to `COc1cc2c(c(OC)c1OC)-c1ccc(OC)c(=O)cc1[C@@H](NC(=O)Nc1ccccc1Cl)CC2`, for which the concentration for half-maximal inhibition (IC50) is 1.3 nM in test [1], 0.7 nM in test [5], 0.8 nM in test [6] and 1.2 nM in [11]. Also, the viability at 0.0005 µM in [2] worked out at 58%. For the same molecule, the Activity worked out at 1% in test [3]; 34% in test [4]; 46% in [7]; 41% in test [8]; 38% in test [9]; 30% in test [10]. In addition, the Activity in test [12] stood at 25%; in [13], 51%.
On to `CCc1cccc(CC)c1NC(=O)N[C@H]1CCc2cc(OC)c(OC)c(OC)c2-c2ccc(OC)c(=O)cc21`, for which the viability at 0.5 µM in test [14] was 67%. Moreover, the half-inhibitory concentration (IC50) stood at 185 nM in test [1], 801 nM in test [5], 838 nM in test [6] and 304 nM in test [11]. Further, the Activity is recorded as 32% in test [15] and 1% in test [16].
Turning to `COc1ccccc1NC(=O)N[C@H]1CCc2cc(OC)c(OC)c(OC)c2-c2ccc(OC)c(=O)cc21`, the IC50 in test [1] is 1200 nM; in [5] it was 1200 nM; in test [6], 1200 nM; in test [11], 1400 nM. The viability at 1 µM in test [17] stood at 55%. In addition, the Activity is given as 1% in test [18] and 44% in [19].
